In ChEMBL document CHEMBL1649571, “In vitro activity of TR-700, the active ingredient of the antibacterial prodrug TR-701, a novel oxazolidinone antibacterial agent” (2009):
≈ marks a conversion by molar mass, not a printed value.

Columns and labels:
Type in all cases: functional
[1] = system: Enterococcus faecalis; assay: Antibacterial activity against vancomycin-susceptible Enterococcus faecalis by CLSI M7-A7 broth microdilution method
Outline: (§1)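 Reference broth microdilution MIC under aerobic conditions on recent (2005–2008) clinical isolates from U.S. and non-U.S. sites. QC strains run alongside, required to fall within published CLSI ranges.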

[2] = system: Enterococcus faecalis; assay: Antibacterial activity against vancomycin-resistant Enterococcus faecalis by CLSI M7-A7 broth microdilution method; outline: as §1
[3] = system: Enterococcus faecium; assay: Antibacterial activity against vancomycin-susceptible Enterococcus faecium by CLSI M7-A7 broth microdilution method; outline: as §1
[4] = system: Enterococcus faecium; assay: Antibacterial activity against vancomycin-resistant Enterococcus faecium by CLSI M7-A7 broth microdilution method; outline: as §1
[5] = system: Streptococcus pneumoniae; assay: Antibacterial activity against penicillin-susceptible Streptococcus pneumoniae by CLSI M7-A7 broth microdilution method; outline: as §1
[6] = system: Streptococcus pneumoniae; assay: Antibacterial activity against penicillin-intermediate Streptococcus pneumoniae by CLSI M7-A7 broth microdilution method; outline: as §1
[7] = system: Streptococcus pneumoniae; assay: Antibacterial activity against penicillin-resistant Streptococcus pneumoniae by CLSI M7-A7 broth microdilution method; outline: as §1
[8] = system: Streptococcus pyogenes; assay: Antibacterial activity against Streptococcus pyogenes by CLSI M7-A7 broth microdilution broth microdilution method; outline: as §1
[9] = system: Streptococcus agalactiae; assay: Antibacterial activity against Streptococcus agalactiae by CLSI M7-A7 broth microdilution method; outline: as §1
[10] = system: Haemophilus influenzae; assay: Antibacterial activity against Haemophilus influenzae by CLSI M7-A7 broth microdilution method
Outline: (§2)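 Recent (2005 to 2008) clinical isolates from U.S. (80%) and non-U.S. (20%) sites. Aerobic MICs were determined by CLSI reference broth microdilution, with quality control strains checked against the published CLSI ranges.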

[11] = system: Moraxella catarrhalis; assay: Antibacterial activity against Moraxella catarrhalis by CLSI M7-A7 broth microdilution method; outline: as §2
[12] = system: Bacteroides fragilis; assay: Antibacterial activity against Bacteroides fragilis by CLSI M11-A7 agar dilution method
Outline: (§3)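 Recent (2005 to 2008) clinical isolates. Anaerobes grown 48 h in an anaerobic glove box, with inoculum suspensions made in prereduced broth inside the box. A Steers replicator stamped the inoculum onto drug-supplemented agar. After absorption, plates were incubated 48 h at 37°C, then removed from the box and the MIC read. QC strains were run against the CLSI ranges.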

[13] = system: Phocaeicola vulgatus; assay: Antibacterial activity against Bacteroides vulgatus by CLSI M11-A7 agar dilution method; outline: as §3
[14] = system: Bacteroides thetaiotaomicron; assay: Antibacterial activity against Bacteroides thetaiotaomicron by CLSI M11-A7 agar dilution method; outline: as §3
[15] = system: Bacteroides ovatus; assay: Antibacterial activity against Bacteroides ovatus by CLSI M11-A7 agar dilution method; outline: as §3
[16] = system: Clostridium perfringens; assay: Antibacterial activity against Clostridium perfringens by CLSI M11-A7 agar dilution method
Outline: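 Reference agar dilution MIC on recent (2005–2008) clinical isolates. Cultures grown 48 h in an anaerobic glove box; inoculum suspended in prereduced broth inside the box and stamped by Steers replicator onto drug-supplemented agar. Plates incubated 48 h at 37°C before MIC reading. QC strains run alongside, required to fall within CLSI ranges.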

[17] = system: Peptostreptococcus anaerobius; assay: Antibacterial activity against Peptostreptococcus anaerobius by CLSI M11-A7 agar dilution method; outline: as §3
[18] = system: Parvimonas micra; assay: Antibacterial activity against Peptostreptococcus micros by CLSI M11-A7 agar dilution method; outline: as §3
[19] = system: Porphyromonas asaccharolytica; assay: Antibacterial activity against Porphyromonas asaccharolytica by CLSI M11-A7 agar dilution method; outline: as §3
[20] = system: Prevotella sp.; assay: Antibacterial activity against Prevotella sp. by CLSI M11-A7 agar dilution method; outline: as §3
[21] = system: Staphylococcus aureus; assay: Antibacterial activity against methicillin-susceptible Staphylococcus aureus by CLSI M7-A7 broth microdilution method; outline: as §1
[22] = system: Staphylococcus aureus; assay: Antibacterial activity against methicillin-resistant Staphylococcus aureus by CLSI M7-A7 broth microdilution method; outline: as §1
[23] = system: Staphylococcus aureus; assay: Antibacterial activity against community-acquired methicillin-resistant Staphylococcus aureus by CLSI M7-A7 broth microdilution method; outline: as §1
[24] = system: Staphylococcus epidermidis; assay: Antibacterial activity against methicillin-susceptible Staphylococcus epidermidis by CLSI M7-A7 broth microdilution method
[25] = system: Staphylococcus epidermidis; assay: Antibacterial activity against methicillin-resistant Staphylococcus epidermidis by CLSI M7-A7 broth microdilution method; outline: as §1

`Cn1nnc(-c2ccc(-c3ccc(N4C[C@H](CO)OC4=O)cc3F)cn2)n1` [TEDIZOLID] was tested, and the MIC50 [1] was 0.5 µg/mL (≈ 1.35 µM), the MIC90 [1] was 1 µg/mL (≈ 2.7 µM) and the MIC50 [2] was 0.5 µg/mL (≈ 1.35 µM). The MIC90 [2] was 0.5 µg/mL (≈ 1.35 µM), the MIC50 [3] was 0.5 µg/mL (≈ 1.35 µM) and the MIC90 [3] was 1 µg/mL (≈ 2.7 µM). It also gave an MIC50 [4] of 0.5 µg/mL (≈ 1.35 µM), an MIC90 [4] of 0.5 µg/mL (≈ 1.35 µM) and an MIC50 [5] of 0.25 µg/mL (≈ 0.675 µM). For the same compound, the MIC90 [5] was 0.25 µg/mL (≈ 0.675 µM), the MIC50 [6] was 0.25 µg/mL (≈ 0.675 µM) and the MIC90 [6] was 0.25 µg/mL (≈ 0.675 µM). It also gave an MIC50 [7] of 0.25 µg/mL (≈ 0.675 µM), an MIC90 [7] of 0.25 µg/mL (≈ 0.675 µM) and an MIC50 [8] of 0.25 µg/mL (≈ 0.675 µM). For the same compound, the MIC90 [8] was 0.5 µg/mL (≈ 1.35 µM), the MIC50 [9] was 0.25 µg/mL (≈ 0.675 µM) and the MIC90 [9] was 0.5 µg/mL (≈ 1.35 µM). For the same compound, the MIC50 [10] was 8 µg/mL (≈ 21.6 µM), the MIC90 [10] was 16 µg/mL (≈ 43.2 µM) and the MIC50 [11] was 2 µg/mL (≈ 5.4 µM). For the same compound, the MIC90 [11] was 4 µg/mL (≈ 10.8 µM), the MIC50 [12] was 4 µg/mL (≈ 10.8 µM) and the MIC90 [12] was 4 µg/mL (≈ 10.8 µM). It also gave an MIC50 [13] of 2 µg/mL (≈ 5.4 µM), an MIC90 [13] of 4 µg/mL (≈ 10.8 µM) and an MIC [14] of 2 µg/mL (≈ 5.4 µM). For the same compound, the MIC50 [14] was 2 µg/mL (≈ 5.4 µM), the MIC90 [14] was 2 µg/mL (≈ 5.4 µM) and the MIC50 [15] was 2 µg/mL (≈ 5.4 µM). It also gave an MIC90 [15] of 8 µg/mL (≈ 21.6 µM), an MIC50 [16] of 0.5 µg/mL (≈ 1.35 µM) and an MIC90 [16] of 2 µg/mL (≈ 5.4 µM). The MIC50 [17] was 0.25 µg/mL (≈ 0.675 µM), the MIC90 [17] was 0.5 µg/mL (≈ 1.35 µM) and the MIC50 [18] was 0.25 µg/mL (≈ 0.675 µM). The MIC90 [18] was 0.5 µg/mL (≈ 1.35 µM), the MIC [19] was 0.25 µg/mL (≈ 0.675 µM) and the MIC50 [19] was 0.25 µg/mL (≈ 0.675 µM). For the same compound, the MIC90 [19] was 0.5 µg/mL (≈ 1.35 µM), the MIC50 [20] was 1 µg/mL (≈ 2.7 µM) and the MIC90 [20] was 4 µg/mL (≈ 10.8 µM). The MIC50 [21] was 0.5 µg/mL (≈ 1.35 µM), the MIC90 [21] was 0.5 µg/mL (≈ 1.35 µM) and the MIC50 [22] was 0.5 µg/mL (≈ 1.35 µM). The MIC90 [22] was 0.5 µg/mL (≈ 1.35 µM), the MIC50 [23] was 0.5 µg/mL (≈ 1.35 µM) and the MIC90 [23] was 0.5 µg/mL (≈ 1.35 µM). The MIC50 [24] was 0.25 µg/mL (≈ 0.675 µM), the MIC90 [24] was 0.5 µg/mL (≈ 1.35 µM) and the MIC50 [25] was 0.25 µg/mL (≈ 0.675 µM). The MIC90 [25] was 0.5 µg/mL (≈ 1.35 µM).
For `C[C@@H](O)[C@H]1C(=O)N2C(C(=O)O)=C(SCCNC=N)C[C@H]12` [IMIPENEM ANHYDROUS], the MIC [12] was 0.12 µg/mL (≈ 0.401 µM), the MIC50 [12] was 0.12 µg/mL (≈ 0.401 µM) and the MIC90 [12] was 0.5 µg/mL (≈ 1.67 µM). It also gave an MIC [13] of 0.25 µg/mL (≈ 0.835 µM), an MIC50 [13] of 0.25 µg/mL (≈ 0.835 µM) and an MIC90 [13] of 0.5 µg/mL (≈ 1.67 µM). It also gave an MIC50 [14] of 0.5 µg/mL (≈ 1.67 µM), an MIC90 [14] of 1 µg/mL (≈ 3.34 µM) and an MIC50 [15] of 0.25 µg/mL (≈ 0.835 µM). It also gave an MIC90 [15] of 0.5 µg/mL (≈ 1.67 µM), an MIC50 [16] of 0.12 µg/mL (≈ 0.401 µM) and an MIC90 [16] of 0.5 µg/mL (≈ 1.67 µM). It also gave an MIC50 [17] of 0.06 µg/mL (≈ 0.2 µM), an MIC90 [17] of 1 µg/mL (≈ 3.34 µM) and an MIC [18] of no more than 0.03 µg/mL. The MIC50 [18] was no more than 0.03 µg/mL, the MIC90 [18] was no more than 0.03 µg/mL and the MIC [19] was no more than 0.03 µg/mL. It also gave an MIC50 [19] of less than 0.03 µg/mL, an MIC90 [19] of 0.06 µg/mL (≈ 0.2 µM) and an MIC50 [20] of no more than 0.06 µg/mL. The MIC90 [20] was 1 µg/mL (≈ 3.34 µM).
Compound `Cc1onc(-c2ccccc2)c1C(=O)N[C@@H]1C(=O)N2[C@@H]1SC(C)(C)[C@@H]2C(=O)O` [OXACILLIN] has an MIC50 [21] of 0.25 µg/mL (≈ 0.623 µM), an MIC90 [21] of 0.5 µg/mL (≈ 1.25 µM) and an MIC50 [22] of 32 µg/mL (≈ 79.7 µM). It also gave an MIC90 [22] of 32 µg/mL (≈ 79.7 µM), an MIC50 [23] of 32 µg/mL (≈ 79.7 µM) and an MIC90 [23] of 32 µg/mL (≈ 79.7 µM). For the same compound, the MIC50 [24] was 0.12 µg/mL (≈ 0.299 µM), the MIC90 [24] was 0.25 µg/mL (≈ 0.623 µM) and the MIC50 [25] was 16 µg/mL (≈ 39.9 µM). The MIC90 [25] was greater than 32 µg/mL.
